Results: ChEMBL document CHEMBL3596131, “Discovery of a novel trans-1,4-dioxycyclohexane GPR119 agonist series” (Bioorg Med Chem Lett, 2015)
Calls of active or inactive are those of the source. The calls are words filed in the database; no cut-off is given here.

What was measured:
[1] = Plasma concentration in Sprague-Dawley rat at 2 mg/kg, po measured at 2 hrs; type: ADME, organism-based
Method in brief: (§1)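 Abbreviated CNS study in male SD rats given 2 mg/kg orally in 20% hp-β-CD; brain (ng/g) and plasma (ng/mL) levels sampled at 2 h post-dose, brain/plasma ratio calculated.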

[2] = Clearance in Sprague-Dawley rat at 2 mg/kg, iv and po; type: ADME, organism-based; details: in vivo
Method in brief: (§2)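 Male Sprague-Dawley rats; 2 mg/kg IV and 2 mg/kg PO in 20% hp-β-CD; clearance, Vss, terminal t1/2, Cmax, AUClast and oral bioavailability derived.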

[3] = Drug uptake in Sprague-Dawley rat brain at 2 mg/kg, po measured at 2 hrs; type: ADME, organism-based; details: read-out: Drug uptake; method in brief: as §1
[4] = target: Voltage-gated inwardly rectifying potassium channel KCNH2 (Homo sapiens, UniProt Q12809); assay: Inhibition of human ERG by patch clamp assay
Chain of Voltage-gated inwardly rectifying potassium channel KCNH2 (Q12809 whole entry): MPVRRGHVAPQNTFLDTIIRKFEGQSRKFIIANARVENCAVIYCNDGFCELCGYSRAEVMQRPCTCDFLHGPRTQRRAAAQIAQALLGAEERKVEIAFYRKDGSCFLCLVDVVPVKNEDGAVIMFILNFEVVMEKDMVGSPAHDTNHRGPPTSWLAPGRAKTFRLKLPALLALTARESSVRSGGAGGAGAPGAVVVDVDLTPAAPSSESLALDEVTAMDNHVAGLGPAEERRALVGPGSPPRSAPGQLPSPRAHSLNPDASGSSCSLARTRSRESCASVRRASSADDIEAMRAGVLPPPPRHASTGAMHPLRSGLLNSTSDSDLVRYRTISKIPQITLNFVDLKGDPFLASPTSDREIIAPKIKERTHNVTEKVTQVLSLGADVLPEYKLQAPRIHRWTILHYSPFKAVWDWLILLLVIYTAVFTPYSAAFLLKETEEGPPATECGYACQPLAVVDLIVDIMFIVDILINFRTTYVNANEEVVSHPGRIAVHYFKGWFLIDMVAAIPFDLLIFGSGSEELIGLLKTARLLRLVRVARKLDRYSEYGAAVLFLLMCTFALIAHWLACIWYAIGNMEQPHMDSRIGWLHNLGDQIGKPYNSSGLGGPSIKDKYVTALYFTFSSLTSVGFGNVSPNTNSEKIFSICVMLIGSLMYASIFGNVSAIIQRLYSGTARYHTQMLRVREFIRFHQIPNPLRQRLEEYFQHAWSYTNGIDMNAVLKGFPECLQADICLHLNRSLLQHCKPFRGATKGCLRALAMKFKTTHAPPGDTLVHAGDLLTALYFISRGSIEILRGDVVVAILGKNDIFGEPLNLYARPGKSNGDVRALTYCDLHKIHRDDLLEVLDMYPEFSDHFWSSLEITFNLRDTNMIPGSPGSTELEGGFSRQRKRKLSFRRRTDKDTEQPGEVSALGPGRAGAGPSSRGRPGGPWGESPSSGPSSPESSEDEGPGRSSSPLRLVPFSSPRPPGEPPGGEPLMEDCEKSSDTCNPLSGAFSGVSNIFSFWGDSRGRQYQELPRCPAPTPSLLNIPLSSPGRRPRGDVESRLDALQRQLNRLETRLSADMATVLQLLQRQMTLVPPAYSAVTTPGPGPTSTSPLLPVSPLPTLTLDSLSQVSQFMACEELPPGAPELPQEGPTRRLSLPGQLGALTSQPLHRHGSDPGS

Rattus norvegicus [5] = assay: Antidiabetic activity in Zucker diabetic fatty rat assessed as suppression of plasma glucose AUC at 10 mg/kg administered 60 mins prior to glucose challenge by OGTT relative to vehicle-treated control; type: functional
Rattus norvegicus [6] = assay: Antidiabetic activity in Zucker diabetic fatty rat assessed as fed glucose lowering effect at 1 to 10 mg/kg, qd administered over 4 weeks measured after 2 weeks of treatment; type: functional, organism-based
Method in brief: (§3)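 Chronic study in ZDF rats: once-daily dosing at 1, 3 or 10 mg/kg for 4 weeks, vehicle 0.5% methylcellulose; fed glucose and body weight tracked at dosing times, HbA1c measured on day 28 relative to vehicle.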

Uncharacterized protein = target: T1, Uncharacterized protein (Canis lupus familiaris, UniProt A0A8C0THM6); assay: Agonist activity at canine GPR119 by HTRF cAMP assay
T1 sequence (A0A8C0THM6 whole entry): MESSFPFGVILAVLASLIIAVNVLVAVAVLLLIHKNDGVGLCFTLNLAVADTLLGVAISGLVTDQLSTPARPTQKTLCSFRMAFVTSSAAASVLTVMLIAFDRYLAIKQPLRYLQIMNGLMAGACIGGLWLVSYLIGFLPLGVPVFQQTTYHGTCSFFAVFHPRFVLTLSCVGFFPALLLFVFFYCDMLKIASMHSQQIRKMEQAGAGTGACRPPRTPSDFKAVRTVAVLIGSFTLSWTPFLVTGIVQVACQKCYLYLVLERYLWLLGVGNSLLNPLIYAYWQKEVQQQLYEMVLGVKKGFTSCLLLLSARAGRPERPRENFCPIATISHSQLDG

Rattus norvegicus [7] = assay: Antidiabetic activity in Zucker diabetic fatty rat assessed as decrease in HbA1C level at 1 mg/kg, qd administered over 4 weeks measured on day 28 post last dose relative to vehicle-treated control; type: functional; design: scale not given: the % may be the effect or the level left; method in brief: as §3
[8] = Plasma protein binding in rat; type: ADME, cell-free; details: read-out: PPB (converted)
[9] = Half life in rat liver microsomes; type: ADME
[10] = Oral bioavailability in Sprague-Dawley rat at 2 mg/kg; type: ADME, organism-based; details: in vivo; method in brief: as §2
[11] = target: T2, Uncharacterized protein (Canis lupus familiaris) (UniProt A0A8C0THM6); assay: Agonist activity at canine GPR119 by HTRF cAMP assay relative to AR231453
T2 sequence (whole entry): T1 sequence (A0A8C0THM6 whole entry)

[12] = Agonist activity at monkey GPR119 by HTRF cAMP assay; design: species or system Macaca mulatta
Macaca mulatta = species on record: Macaca mulatta; assay: Agonist activity at monkey GPR119 by HTRF cAMP assay relative to AR231453
[13] = Half life in mouse liver microsomes; type: ADME
Cytochrome P450 2C19 = Cytochrome P450 2C19 (Homo sapiens, UniProt P33261); assay: Inhibition of CYP2C19 in human liver microsomes; type: ADME
Chain of Cytochrome P450 2C19 (P33261 whole entry): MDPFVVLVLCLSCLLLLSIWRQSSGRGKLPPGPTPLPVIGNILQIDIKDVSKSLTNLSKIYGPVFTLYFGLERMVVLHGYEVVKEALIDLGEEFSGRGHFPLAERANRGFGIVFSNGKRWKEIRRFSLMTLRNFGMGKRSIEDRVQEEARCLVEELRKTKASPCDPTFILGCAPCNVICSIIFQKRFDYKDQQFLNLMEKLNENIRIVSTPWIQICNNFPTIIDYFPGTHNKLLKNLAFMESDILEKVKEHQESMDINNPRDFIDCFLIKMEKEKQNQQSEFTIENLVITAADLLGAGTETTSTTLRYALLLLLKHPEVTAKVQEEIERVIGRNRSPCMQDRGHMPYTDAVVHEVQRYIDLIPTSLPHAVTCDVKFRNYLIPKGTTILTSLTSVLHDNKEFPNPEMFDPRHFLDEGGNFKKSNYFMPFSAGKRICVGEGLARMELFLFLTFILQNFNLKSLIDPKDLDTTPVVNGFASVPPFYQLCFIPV

[14] = Half life in human liver microsomes; type: ADME
[15] = Terminal half life in Sprague-Dawley rat at 2 mg/kg, iv and po; type: ADME, organism-based; details: in vivo, read-out: beta t1/2 (converted); method in brief: as §2
Rattus norvegicus [16] = assay: Antidiabetic activity in Zucker diabetic fatty rat assessed as suppression of plasma glucose AUC administered 60 mins prior to glucose challenge by OGTT; type: functional, organism-based
Cytochrome P450 2D6 = Cytochrome P450 2D6 (Homo sapiens, UniProt P10635); assay: Inhibition of CYP2D6 in human liver microsomes; type: ADME
Chain of Cytochrome P450 2D6 (P10635 whole entry): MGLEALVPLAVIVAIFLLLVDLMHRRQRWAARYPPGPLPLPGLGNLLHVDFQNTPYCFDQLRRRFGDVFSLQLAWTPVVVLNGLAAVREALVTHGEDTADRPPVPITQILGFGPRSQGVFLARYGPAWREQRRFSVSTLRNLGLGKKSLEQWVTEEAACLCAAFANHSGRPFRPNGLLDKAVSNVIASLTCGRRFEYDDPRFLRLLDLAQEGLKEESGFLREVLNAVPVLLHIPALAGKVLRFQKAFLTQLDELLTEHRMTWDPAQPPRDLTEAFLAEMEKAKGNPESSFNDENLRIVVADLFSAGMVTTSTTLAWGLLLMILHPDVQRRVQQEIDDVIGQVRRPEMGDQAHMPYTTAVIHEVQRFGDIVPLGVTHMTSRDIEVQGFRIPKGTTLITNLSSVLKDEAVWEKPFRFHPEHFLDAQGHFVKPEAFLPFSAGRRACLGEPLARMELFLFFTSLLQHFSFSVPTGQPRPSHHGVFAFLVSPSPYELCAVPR

Cytochrome P450 1A2 = target: T3, Cytochrome P450 1A2 (Homo sapiens, UniProt P05177); assay: Inhibition of CYP1A2 in human liver microsomes; type: ADME
T3 sequence (P05177 whole entry): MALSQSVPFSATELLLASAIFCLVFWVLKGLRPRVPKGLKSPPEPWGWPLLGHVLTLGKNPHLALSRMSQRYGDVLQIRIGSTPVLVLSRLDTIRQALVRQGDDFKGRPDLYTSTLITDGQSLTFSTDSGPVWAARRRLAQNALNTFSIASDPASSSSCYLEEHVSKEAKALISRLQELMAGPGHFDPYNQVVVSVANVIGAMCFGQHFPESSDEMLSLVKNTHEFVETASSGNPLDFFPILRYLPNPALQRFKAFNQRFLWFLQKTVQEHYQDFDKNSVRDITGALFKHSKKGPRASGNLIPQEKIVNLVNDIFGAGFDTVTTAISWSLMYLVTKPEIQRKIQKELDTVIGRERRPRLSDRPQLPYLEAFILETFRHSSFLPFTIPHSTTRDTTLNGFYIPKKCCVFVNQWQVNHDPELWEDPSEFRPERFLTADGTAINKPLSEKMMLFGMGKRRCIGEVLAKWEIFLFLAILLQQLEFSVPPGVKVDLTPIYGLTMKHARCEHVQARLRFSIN

Mus musculus = assay: In vivo activation of GPR119 in normoglycemic 129SVE mouse assessed as increase in GIP level in plasma at 3 to 30 mg/kg, po measured after 45 mins relative to vehicle-treated control; type: functional, organism-based
Method in brief: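 Normoglycemic male 129SVE mice dosed orally (3 and 30 mg/kg); plasma GIP measured 45 min after dosing versus vehicle-treated controls; AR231453 at 30 mg/kg as reference agonist.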

[17] = Half life in human hepatocytes; type: ADME, cell-based, Hepatocyte

Question: Which concentration at 2 h [1] does the source give for `C[C@@H](OC(=O)N1CCC(O[C@H]2CC[C@H](Oc3cnc(S(C)(=O)=O)cn3)CC2)CC1)C(F)(F)F` here?
Answer: 841 ng/mL

Question: And the clearance [2]?
Answer: 6.67 mL/min/kg

Question: And the concentration at 2 h [3]?
Answer: 820 ng/g

Question: What about the IC50 [4] of the same molecule?
Answer: > 30000 nM

Question: What about the Activity (Rattus norvegicus [5]) of the same molecule?
Answer: 58%

Question: What about the Activity (Rattus norvegicus [6]) of the same molecule?
Answer: Active

Question: What about the EC50 (Uncharacterized protein) of the same molecule?
Answer: 6.1 nM

Question: What about the Activity (Rattus norvegicus [7]) of the same molecule?
Answer: 1.63%

Question: And the fraction unbound [8]?
Answer: 0.04

Question: What about the half-life [9] of the same molecule?
Answer: > 1 h

Question: What about the bioavailability [10] of the same molecule?
Answer: 100%

Question: What about the Emax [11] of the same molecule?
Answer: 144%

Question: And the EC50 [12]?
Answer: 3.4 nM

Question: And the Emax (Macaca mulatta)?
Answer: 73%

Question: What about the half-life [13] of the same molecule?
Answer: > 1 h

Question: What about the INH (Cytochrome P450 2C19) of the same molecule?
Answer: 23.4 µM

Question: And the half-life [14]?
Answer: > 1 h

Question: And the half-life [15]?
Answer: 6.45 h

Question: What about the Activity (Rattus norvegicus [16]) of the same molecule?
Answer: Dose-dependent effect

Question: What about the INH (Cytochrome P450 2D6) of the same molecule?
Answer: > 50 µM

Question: What about the INH (Cytochrome P450 1A2) of the same molecule?
Answer: > 50 µM

Question: And the Activity (Mus musculus)?
Answer: Active

Question: What about the half-life [17] of the same molecule?
Answer: > 2 h
